According to ChEMBL document CHEMBL2016445, “Discovery of a novel class of potent and orally bioavailable sphingosine 1-phosphate receptor 1 antagonists” (J Med Chem, 2012):

Tests used:
[1] = target: T1, Sphingosine 1-phosphate receptor 1 (Homo sapiens, UniProt P21453); experiment: Antagonist activity at S1P1 receptor expressed in HEK293 cells assessed as inhibition of S1P-induced cAMP response after 90 mins by spectrophotometry; assay type: functional, cell-based
[2] = Drug uptake in nu/nu homozygous mouse plasma at 100 mg/kg, po as a suspension in 10% NMP/corn oil after 4 hrs by HPLC/MS/MS analysis; assay type: ADME, organism-based; design: dose 100 mg/kg, route oral
Summary of the method: (§1)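 Female Nu/Nu mice (~8 wk, 20-22 g) given a single 100 mpk oral dose at 10 mL/kg. Vehicles: 10% EtOH/45% or 40% PEG400/water + 1 molar equiv HCl, 10% EtOH/40% PEG400/20% Captisol + HCl, or 10% NMP/90% corn oil. Heparinized blood collected 1 and 4 h post-dose; plasma analysed by HPLC/MS/MS.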

[3] = Drug uptake in nu/nu homozygous mouse plasma at 100 mg/kg, po as a suspension in 10% NMP/corn oil after 24 hrs by HPLC/MS/MS analysis; assay type: ADME, organism-based; design: dose 100 mg/kg, route oral
[4] = target: Cytochrome P450 3A4 (Homo sapiens, UniProt P08684); experiment: Inhibition of human CYP3A4 using testosterone as substrate by LC/MS/MS analysis; assay type: ADME
Cytochrome P450 3A4, sequence (P08684 whole entry): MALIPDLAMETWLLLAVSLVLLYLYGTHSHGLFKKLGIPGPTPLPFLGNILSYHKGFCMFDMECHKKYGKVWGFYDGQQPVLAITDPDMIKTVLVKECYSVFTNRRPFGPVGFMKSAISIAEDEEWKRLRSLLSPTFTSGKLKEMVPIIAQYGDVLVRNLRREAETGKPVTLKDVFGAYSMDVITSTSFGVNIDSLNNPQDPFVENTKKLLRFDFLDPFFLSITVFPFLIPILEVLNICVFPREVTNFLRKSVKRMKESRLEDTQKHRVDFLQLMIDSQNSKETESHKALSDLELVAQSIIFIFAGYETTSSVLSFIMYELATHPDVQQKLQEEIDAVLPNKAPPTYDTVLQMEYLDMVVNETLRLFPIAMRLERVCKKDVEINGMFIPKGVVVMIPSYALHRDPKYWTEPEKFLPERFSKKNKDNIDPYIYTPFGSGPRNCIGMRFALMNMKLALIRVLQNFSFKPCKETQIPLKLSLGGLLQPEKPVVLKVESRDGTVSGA
Summary of the method: (§2)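 Pooled human liver microsomes in 100 mM potassium phosphate, pH 7.4, at 37 °C with 1000 µM NADPH for 15 min. Microsomes 0.15 mg/mL for CYP2C9 and CYP2D6, 0.25 mg/mL for CYP3A4. Inhibitor tested at six concentrations (0.2–50 µM). Reactions quenched with acetonitrile; metabolite measured by LC/MS/MS; IC50 from 4-parameter sigmoidal fit.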

[5] = Drug uptake in nu/nu homozygous mouse plasma at 100 mg/kg, po as a suspension in 10% NMP/corn oil after 1 hr by HPLC/MS/MS analysis; assay type: ADME, organism-based; design: dose 100 mg/kg, route oral; summary of the method: as §1
[6] = target: Cytochrome P450 2D6 (Homo sapiens, UniProt P10635); experiment: Inhibition of human CYP2D6 using bufuralol as substrate by LC/MS/MS analysis; assay type: ADME; summary of the method: as §2
Cytochrome P450 2D6, sequence (P10635 whole entry): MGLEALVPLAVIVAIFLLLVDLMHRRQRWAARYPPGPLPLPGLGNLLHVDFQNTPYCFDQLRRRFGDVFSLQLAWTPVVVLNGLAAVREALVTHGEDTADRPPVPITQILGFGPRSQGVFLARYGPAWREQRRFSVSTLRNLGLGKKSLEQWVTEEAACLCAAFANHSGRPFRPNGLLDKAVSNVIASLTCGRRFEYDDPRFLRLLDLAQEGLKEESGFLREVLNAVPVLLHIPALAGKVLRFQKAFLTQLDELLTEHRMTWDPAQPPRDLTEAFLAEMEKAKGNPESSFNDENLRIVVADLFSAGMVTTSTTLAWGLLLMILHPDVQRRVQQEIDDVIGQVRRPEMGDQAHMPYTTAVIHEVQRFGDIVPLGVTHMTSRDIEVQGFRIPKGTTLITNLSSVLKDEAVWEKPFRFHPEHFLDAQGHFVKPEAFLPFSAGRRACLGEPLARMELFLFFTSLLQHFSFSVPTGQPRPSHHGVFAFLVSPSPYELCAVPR

[7] = target: Cytochrome P450 2C9 (Homo sapiens, UniProt P11712); experiment: Inhibition of human CYP2C9 using tolbutamide as substrate by LC/MS/MS analysis; assay type: ADME; summary of the method: as §2
Cytochrome P450 2C9, sequence (P11712 whole entry): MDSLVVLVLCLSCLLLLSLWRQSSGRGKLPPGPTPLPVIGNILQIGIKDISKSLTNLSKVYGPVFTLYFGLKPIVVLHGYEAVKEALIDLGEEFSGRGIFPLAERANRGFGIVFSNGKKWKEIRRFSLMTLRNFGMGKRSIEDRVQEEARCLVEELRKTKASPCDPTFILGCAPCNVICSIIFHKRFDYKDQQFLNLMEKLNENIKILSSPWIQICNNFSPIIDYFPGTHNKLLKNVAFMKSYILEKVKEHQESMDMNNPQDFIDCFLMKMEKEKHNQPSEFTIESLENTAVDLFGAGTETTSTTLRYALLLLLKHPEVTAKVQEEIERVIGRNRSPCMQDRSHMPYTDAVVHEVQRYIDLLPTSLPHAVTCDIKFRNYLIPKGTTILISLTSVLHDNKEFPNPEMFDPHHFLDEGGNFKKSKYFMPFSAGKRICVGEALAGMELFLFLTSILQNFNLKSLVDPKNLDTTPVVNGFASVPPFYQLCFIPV

[8] = target: Sphingosine 1-phosphate receptor 3 (Homo sapiens, UniProt Q99500); experiment: Antagonist activity at S1P3 receptor expressed in HEK293 cells assessed as inhibition of S1P-induced tango beta-arrestin recruitment preincubated for 30 mins prior S1P addition measured after 16 to 18 hrs by luciferase reporter gene assay; assay type: functional, cell-based
Sphingosine 1-phosphate receptor 3, sequence (Q99500 whole entry): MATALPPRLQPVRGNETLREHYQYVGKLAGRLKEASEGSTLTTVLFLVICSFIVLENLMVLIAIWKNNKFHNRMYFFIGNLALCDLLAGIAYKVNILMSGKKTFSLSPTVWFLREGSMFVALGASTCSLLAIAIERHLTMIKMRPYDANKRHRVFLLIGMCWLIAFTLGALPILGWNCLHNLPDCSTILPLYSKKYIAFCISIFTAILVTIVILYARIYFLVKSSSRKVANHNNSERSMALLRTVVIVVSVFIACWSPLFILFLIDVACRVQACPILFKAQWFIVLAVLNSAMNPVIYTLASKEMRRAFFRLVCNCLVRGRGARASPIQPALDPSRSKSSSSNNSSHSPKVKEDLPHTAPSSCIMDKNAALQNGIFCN

[9] = Metabolic stability of the compound in mouse liver microsomes assessed as compound oxidation measuring disappearance of compound at 15 uM after 30 mins by LC/MS/MS analysis; assay type: ADME, Microsome; details: read-out: Drug degradation
Summary of the method: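 Incubated in duplicate for 30 min at 37 °C: 15 µM compound, 0.15% DMSO, 0.5 mg/mL mouse liver microsomes, 1 mM NADPH, 100 mM potassium phosphate pH 7.4. Stopped with acetonitrile containing 0.1% formic acid. Parent remaining measured by LC/MS/MS; disappearance calculated relative to no-NADPH controls.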

[10] = target: T1, Sphingosine 1-phosphate receptor 1; experiment: Antagonist activity at S1P1 receptor expressed in HEK293 cells assessed as inhibition of S1P-induced tango beta-arrestin recruitment preincubated for 30 mins prior S1P addition measured after 16 to 18 hrs by luciferase reporter gene assay; assay type: functional, cell-based
[11] = target: Sphingosine 1-phosphate receptor 2 (Homo sapiens, UniProt O95136); experiment: Antagonist activity at S1P2 receptor expressed in HEK293 cells assessed as inhibition of S1P-induced tango beta-arrestin recruitment preincubated for 30 mins prior S1P addition measured after 16 to 18 hrs by luciferase reporter gene assay; assay type: functional, cell-based
Sphingosine 1-phosphate receptor 2, sequence (O95136 whole entry): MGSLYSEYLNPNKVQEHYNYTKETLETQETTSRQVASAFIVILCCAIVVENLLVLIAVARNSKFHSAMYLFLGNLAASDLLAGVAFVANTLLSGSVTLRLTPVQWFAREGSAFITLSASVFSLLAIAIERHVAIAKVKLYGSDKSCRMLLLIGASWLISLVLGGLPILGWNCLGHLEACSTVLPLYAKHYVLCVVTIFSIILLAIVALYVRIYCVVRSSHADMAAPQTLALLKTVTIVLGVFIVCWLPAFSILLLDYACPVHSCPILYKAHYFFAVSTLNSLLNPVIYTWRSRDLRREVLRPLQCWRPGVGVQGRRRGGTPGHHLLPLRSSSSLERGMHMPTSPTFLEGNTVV

[12] = Antitumor activity against human MDA-MB-231T cells xenografted in athymic nude mouse assessed as tumor growth inhibition at 100 mg/kg, po qd for 14 days post implantation measured for 14 days; assay type: functional; details: 336 h, read-out: TGI
Summary of the method: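 MDA-MB-231T cells grown in DMEM with 10% FBS. 1 x 10⁶ cells in ice-cold HBSS implanted into the mammary fat pad of female athymic nude (NCr) mice, 5-8 wk. Daily oral dosing at 10 mL/kg, solutions made fresh daily. Tumor weight measured twice weekly; TGI calculated against vehicle and staging-day weights; 2-tailed t-test, p<0.05.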

[13] = Drug uptake in nu/nu homozygous mouse plasma at 100 mg/kg, po after 4 hrs by HPLC/MS/MS analysis; assay type: ADME, organism-based; design: dose 100 mg/kg, route oral; summary of the method: as §1
[14] = Drug uptake in nu/nu homozygous mouse plasma at 100 mg/kg, po after 1 hr by HPLC/MS/MS analysis; assay type: ADME, organism-based; design: dose 100 mg/kg, route oral; summary of the method: as §1

T1 sequence (P21453 whole entry): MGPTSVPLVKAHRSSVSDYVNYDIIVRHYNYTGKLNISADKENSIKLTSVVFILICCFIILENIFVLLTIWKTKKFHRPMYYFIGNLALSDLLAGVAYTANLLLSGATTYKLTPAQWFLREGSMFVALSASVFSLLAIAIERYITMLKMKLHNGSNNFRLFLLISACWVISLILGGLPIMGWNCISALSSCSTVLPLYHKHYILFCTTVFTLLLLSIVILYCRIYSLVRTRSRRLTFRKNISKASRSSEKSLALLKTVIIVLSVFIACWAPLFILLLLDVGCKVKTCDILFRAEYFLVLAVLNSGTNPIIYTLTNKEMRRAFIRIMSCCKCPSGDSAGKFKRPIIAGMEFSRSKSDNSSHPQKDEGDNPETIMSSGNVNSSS

Row | Structure (SMILES) | IC50 [1] [nM] | concentration at 4 h [2] [µM] | IC50 [4] [nM] | IC50 [6] [nM] | IC50 [7] [nM] | further results
1 | O=C(Nc1ccc(Oc2ccc(F)cc2)cc1)[C@@H]1CN(Cc2ccccc2)CCN1C(=O)Cc1cnc[nH]1 | 84 | 6.3 |  |  |  | concentration at 24 h [3]: 9.2 µM
2 | O=C(Nc1ccc(Oc2ccc(F)cc2)cc1)[C@@H]1C[C@@H](c2ccccc2)CN1C(=O)Cn1cncn1 | 492 |  |  |  |  | 
3 | O=C(Nc1ccc(Oc2ccc(F)cc2)cc1)[C@@H]1C[C@@H](Cc2ccccc2)CN1C(=O)Cn1cncn1 | 6.8 | 86.4 | > 20000 | 392 | 2290 | IC50 [8]: > 10000 nM; concentration at 24 h [3]: 8.3 µM; metabolised at 0.5 h, 15 µM [9]: 13%; IC50 [10]: 45 nM; IC50 [11]: > 10000 nM
4 | O=C(Nc1ccc(Oc2ccc(F)cc2)cc1)[C@@H]1C[C@@H](Cc2ccc(F)cc2)CN1C(=O)Cn1cncn1 | 5.8 | 104 | 12600 | 7370 | 2190 | IC50 [8]: > 10000 nM; concentration at 24 h [3]: 18 µM; metabolised at 0.5 h, 15 µM [9]: 8%; IC50 [10]: 13 nM; IC50 [11]: > 10000 nM
5 | O=C(Nc1ccc(Oc2ccc(F)cc2)cc1)[C@@H]1C[C@H](Cc2ccc(F)cc2)CN1C(=O)Cn1cncn1 | 48 |  | > 20000 | 3780 | 1350 | 
6 | O=C(Nc1ccc(Oc2ccc(F)cc2)cc1)[C@H]1C[C@H](Cc2ccc(F)cc2)CN1C(=O)Cn1ccnn1 | > 1000 |  |  |  |  | 
7 | O=C(Nc1ccc(Oc2ccc(F)cc2)cc1)[C@@H]1C[C@@H](Cc2ccc(F)cc2)CN1C(=O)Cn1nccn1 | 4.8 | 23 | > 20000 | > 50000 | 17400 | IC50 [8]: > 10000 nM; inhibition in vivo at 100 mg/kg [12]: 60%; concentration at 24 h [3]: 2 µM; IC50 [10]: 21 nM; IC50 [11]: > 10000 nM
8 | CN(CC(=O)NC(COCc1ccccc1)C(=O)Nc1ccc(Oc2ccccc2)cc1)C(=O)c1ccccc1 (racemic) | 718 |  |  |  |  | IC50 [8]: > 10000 nM; concentration at 4 h [13]: < 0.019 µM; metabolised at 0.5 h, 15 µM [9]: 89%; IC50 [10]: 2800 nM; concentration at 1 h [14]: < 0.019 µM; IC50 [11]: > 10000 nM
9 | O=C(CCCC(=O)c1cccs1)NC(COCc1ccccc1)C(=O)Nc1ccc(Oc2ccccc2)cc1 (racemic) | 286 |  |  |  |  | 
10 | O=C(NC(COCc1ccccc1)C(=O)Nc1ccc(Oc2ccccc2)cc1)C1CC1 (racemic) | 297 |  |  |  |  | 

Further lines, with some results ahead:

Row | IC50 [1] [nM] | concentration at 4 h [2] [µM] | IC50 [4] [nM] | IC50 [6] [nM] | IC50 [7] [nM] | Structure (SMILES) | further results
11 | > 10000 |  |  |  |  | O=C(Cc1cnc[nH]1)N[C@@H](COCc1ccccc1)C(=O)Nc1ccc(-c2ccccc2)cc1 | 
12 | 14 |  |  |  |  | O=C(Cc1cnc[nH]1)N[C@@H](CCCc1ccccc1)C(=O)Nc1ccc(Oc2ccccc2)cc1 | 
13 | 752 |  |  |  |  | C[C@H](NC(=O)Cc1cnc[nH]1)C(=O)Nc1ccc(Oc2ccc(Cl)cc2)cc1 | 
14 | 326 |  |  |  |  | O=C(Cc1cnc[nH]1)N[C@@H](Cc1ccccc1)C(=O)Nc1ccc(Oc2ccc(Cl)cc2)cc1 | 
15 | 181 |  |  |  |  | CN(C(=O)Cc1c[nH]cn1)[C@@H](COCc1ccccc1)C(=O)Nc1ccc(Oc2ccccc2)cc1 | 
16 | 8280 |  |  |  |  | CN(C(=O)[C@H](COCc1ccccc1)NC(=O)Cc1cnc[nH]1)c1ccc(Oc2ccccc2)cc1 | 
17 | 84.7 | 9.8 | 7150 | 1180 | < 205 | O=C(Nc1ccc(Oc2ccc(F)cc2)cc1)[C@@H]1C[C@@H](Cc2ccccc2)CN1C(=O)Cc1cnc[nH]1 | concentration at 1 h [5]: 26.2 µM
18 | 158 | 27.2 | 301 | 663 | 213 | O=C(Nc1ccc(Oc2ccc(F)cc2)cc1)[C@@H]1C[C@@H](c2ccccc2)CN1C(=O)Cc1cnc[nH]1 | concentration at 24 h [3]: 5 µM
